ChEMBL document CHEMBL4038305, “Benzoxaborole Antimalarial Agents. Part 5. Lead Optimization of Novel Amide Pyrazinyloxy Benzoxaboroles and Identification of a Preclinical Candidate” (J Med Chem, 2017)

These compounds were tested on Plasmodium berghei (assay: Antimalarial activity against Plasmodium berghei infected in Swiss Webster mouse assessed as mouse survival rate administered once daily via oral gavage for 4 consecutive days beginning 1 hr after infection measured on day 4 post infection). Details: not given.
Assay type: functional
How it was run: (§1)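 Mice given an intraperitoneal injection of P. berghei-infected erythrocytes taken from a previously infected animal. Oral dosing once daily for 4 consecutive days, starting 1 h after infection. Vehicle: polyethylene glycol 300/propylene glycol/water (weight ratio 55/25/20). Percent survival recorded daily from day 4 to day 20. Chloroquine 30 mg/kg and vehicle-only groups served as controls.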
For `CCC1(O)CN(C(=O)c2cnc(Oc3ccc4c(c3C)B(O)OC4)cn2)C1`, the ED90 was 4.8 mg/kg.

What follows are compounds tested on Plasmodium falciparum (assay: Antimalarial activity against chloroquine-resistant Plasmodium falciparum W2 infected in human erythrocytes after 48 hrs by YOYO-1 dye based flow cytometric analysis). Details: W2, 48 h.
Assay type: functional, cell-based
How it was run: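 P. falciparum W2 cultures were exposed to the compound for 48 h, with artemisinin and chloroquine as reference controls. IC50 was taken from two independent replicates.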
`CCC1(O)CN(C(=O)c2cnc(Oc3ccc4c(c3C)B(O)OC4)cn2)C1` was tested, and the IC50 was 28.9 nM.

Each compound was assayed on Plasmodium berghei (assay: Antimalarial activity against Plasmodium berghei infected in Swiss Webster mouse assessed as mouse survival rate at 11 mg/kg administered once daily via oral gavage for 4 consecutive days beginning 1 hr after infection measured on day 7 post infection relative to control). Details: not given.
Assay type: functional
How it was run: (§2)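 P. berghei-infected erythrocytes taken from a previously infected mouse were injected intraperitoneally. Oral dosing, once daily for 4 consecutive days, began 1 h after infection, in polyethylene glycol 300/propylene glycol/water (55/25/20 by weight). Chloroquine at 30 mg/kg was the positive control, with a vehicle-only group. Percent survival was recorded daily from day 4 to day 20.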
`CCC1(O)CN(C(=O)c2cnc(Oc3ccc4c(c3C)B(O)OC4)cn2)C1` gave a survival at 11 mg/kg of 40%.

What follows are compounds tested on Plasmodium berghei (assay: Antimalarial activity against Plasmodium berghei infected in Swiss Webster mouse assessed as mouse survival rate at 1.2 mg/kg administered once daily via oral gavage for 4 consecutive days beginning 1 hr after infection measured on day 6 post infection relative to control). Details: not given.
Assay type: functional
How it was run: as §1
For `CCC1(O)CN(C(=O)c2cnc(Oc3ccc4c(c3C)B(O)OC4)cn2)C1`, the survival at 1.2 mg/kg was 100%.

What follows are compounds tested on Plasmodium berghei (assay: Antimalarial activity against Plasmodium berghei infected in Swiss Webster mouse assessed as mouse survival rate at 100 mg/kg administered once daily via oral gavage for 4 consecutive days beginning 1 hr after infection measured on day 8 post infection relative to control). Details: not given.
Assay type: functional
How it was run: as §1
`CCC1(O)CN(C(=O)c2cnc(Oc3ccc4c(c3C)B(O)OC4)cn2)C1` was tested, and the survival at 100 mg/kg was 100%.

The compounds below were run on Plasmodium berghei (assay: Antimalarial activity against Plasmodium berghei infected in Swiss Webster mouse assessed as mouse survival rate at 0.1 mg/kg administered once daily via oral gavage for 4 consecutive days beginning 1 hr after infection measured on day 7 post infection relative to control). Details: not given.
Assay type: functional
How it was run: as §1
`CCC1(O)CN(C(=O)c2cnc(Oc3ccc4c(c3C)B(O)OC4)cn2)C1` was tested, and the survival at 0.1 mg/kg was 0%.

The compounds below were run on Plasmodium berghei (assay: Antimalarial activity against Plasmodium berghei infected in Swiss Webster mouse assessed as mouse survival rate at 100 mg/kg administered once daily via oral gavage for 4 consecutive days beginning 1 hr after infection measured on day 9 post infection relative to control). Details: not given.
Assay type: functional
How it was run: as §1
With `CCC1(O)CN(C(=O)c2cnc(Oc3ccc4c(c3C)B(O)OC4)cn2)C1` the survival at 100 mg/kg was 100%.

These compounds were tested on Plasmodium berghei (assay: Antimalarial activity against Plasmodium berghei infected in Swiss Webster mouse assessed as mouse survival rate at 0.4 mg/kg administered once daily via oral gavage for 4 consecutive days beginning 1 hr after infection measured on day 6 post infection relative to control). Details: not given.
Assay type: functional
How it was run: as §1
For `CCC1(O)CN(C(=O)c2cnc(Oc3ccc4c(c3C)B(O)OC4)cn2)C1`, the survival at 0.4 mg/kg was 100%.

These compounds were tested on Plasmodium berghei (assay: Antimalarial activity against Plasmodium berghei infected in Swiss Webster mouse assessed as mouse survival rate at 100 mg/kg administered once daily via oral gavage for 4 consecutive days beginning 1 hr after infection measured on day 5 post infection relative to control). Details: not given.
Assay type: functional
How it was run: as §1
`CCC1(O)CN(C(=O)c2cnc(Oc3ccc4c(c3C)B(O)OC4)cn2)C1` showed a survival at 100 mg/kg of 100%.

Each compound was assayed on Plasmodium berghei (assay: Antimalarial activity against Plasmodium berghei infected in Swiss Webster mouse assessed as mouse survival rate at 0.4 mg/kg administered once daily via oral gavage for 4 consecutive days beginning 1 hr after infection measured on day 4 post infection relative to control). Details: not given.
Assay type: functional
How it was run: as §1
For `CCC1(O)CN(C(=O)c2cnc(Oc3ccc4c(c3C)B(O)OC4)cn2)C1`, the survival at 0.4 mg/kg was 100%.

These compounds were tested on Plasmodium berghei (assay: Antimalarial activity against Plasmodium berghei infected in Swiss Webster mouse assessed as mouse survival rate at 33 mg/kg administered once daily via oral gavage for 4 consecutive days beginning 1 hr after infection measured on day 8 post infection relative to control). Details: not given.
Assay type: functional
How it was run: as §2
For `CCC1(O)CN(C(=O)c2cnc(Oc3ccc4c(c3C)B(O)OC4)cn2)C1`, the survival at 33 mg/kg was 100%.

The compounds below were run on Plasmodium berghei (assay: Antimalarial activity against Plasmodium berghei infected in Swiss Webster mouse assessed as mouse survival rate at 100 mg/kg administered once daily via oral gavage for 4 consecutive days beginning 1 hr after infection measured on day 14 post infection relative to control). Details: not given.
Assay type: functional
How it was run: as §1
In the case of `CCC1(O)CN(C(=O)c2cnc(Oc3ccc4c(c3C)B(O)OC4)cn2)C1`, the survival at 100 mg/kg is reported as 0%.

What follows are compounds tested on Plasmodium berghei (assay: Antimalarial activity against Plasmodium berghei infected in Swiss Webster mouse assessed as mouse survival rate at 3.7 mg/kg administered once daily via oral gavage for 4 consecutive days beginning 1 hr after infection measured on day 6 post infection relative to control). Details: not given.
Assay type: functional
How it was run: as §2
Compound `CCC1(O)CN(C(=O)c2cnc(Oc3ccc4c(c3C)B(O)OC4)cn2)C1` has a survival at 3.7 mg/kg of 100%.

Each compound was assayed on Plasmodium falciparum (assay: Antimalarial activity against chloroquine-sensitive Plasmodium falciparum 3D7 infected in human erythrocytes assessed as reduction in [3H]-hypoxanthine incorporation preincubated for 24 hrs followed by [3H]-hypoxanthine addition measured after 24 hrs by scintillation counting method). Details: not given.
Assay type: functional, cell-based
How it was run: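 P. falciparum 3D7 cultures were exposed to the compound for 48 h, with atovaquone as the reference control. IC50 was taken from three replicates.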
`CCC1(O)CN(C(=O)c2cnc(Oc3ccc4c(c3C)B(O)OC4)cn2)C1` was tested, and the IC50 was 55 nM.

What follows are compounds tested on Plasmodium berghei (assay: Antimalarial activity against Plasmodium berghei infected in Swiss Webster mouse assessed as mouse survival rate at 100 mg/kg administered once daily via oral gavage for 4 consecutive days beginning 1 hr after infection measured on day 6 post infection relative to control). Details: not given.
Assay type: functional
How it was run: as §1
Work on `CCC1(O)CN(C(=O)c2cnc(Oc3ccc4c(c3C)B(O)OC4)cn2)C1` yielded a survival at 100 mg/kg of 100%.

The compounds below were run on Plasmodium berghei (assay: Antimalarial activity against Plasmodium berghei infected in Swiss Webster mouse assessed as mouse survival rate at 0.1 mg/kg administered once daily via oral gavage for 4 consecutive days beginning 1 hr after infection measured on day 4 post infection relative to control). Details: not given.
Assay type: functional
How it was run: as §1
In the case of `CCC1(O)CN(C(=O)c2cnc(Oc3ccc4c(c3C)B(O)OC4)cn2)C1`, the survival at 0.1 mg/kg is reported as 100%.

Each compound was assayed on Plasmodium berghei (assay: Antimalarial activity against Plasmodium berghei infected in Swiss Webster mouse assessed as mouse survival rate at 11 mg/kg administered once daily via oral gavage for 4 consecutive days beginning 1 hr after infection measured on day 4 post infection relative to control). Details: not given.
Assay type: functional
How it was run: as §2
`CCC1(O)CN(C(=O)c2cnc(Oc3ccc4c(c3C)B(O)OC4)cn2)C1` was tested, and the survival at 11 mg/kg was 100%.

What follows are compounds tested on Plasmodium berghei (assay: Antimalarial activity against Plasmodium berghei infected in Swiss Webster mouse assessed as mouse survival rate at 0.4 mg/kg administered once daily via oral gavage for 4 consecutive days beginning 1 hr after infection measured on day 7 post infection relative to control). Details: not given.
Assay type: functional
How it was run: as §1
`CCC1(O)CN(C(=O)c2cnc(Oc3ccc4c(c3C)B(O)OC4)cn2)C1` gave a survival at 0.4 mg/kg of 0%.

The compounds below were run on Plasmodium berghei (assay: Antimalarial activity against Plasmodium berghei infected in Swiss Webster mouse assessed as mouse survival rate at 0.4 mg/kg administered once daily via oral gavage for 4 consecutive days beginning 1 hr after infection measured on day 5 post infection relative to control). Details: not given.
Assay type: functional
How it was run: as §1
For `CCC1(O)CN(C(=O)c2cnc(Oc3ccc4c(c3C)B(O)OC4)cn2)C1`, the survival at 0.4 mg/kg was 100%.

These compounds were tested on Plasmodium berghei (assay: Antimalarial activity against Plasmodium berghei infected in Swiss Webster mouse assessed as mouse survival rate at 33 mg/kg administered once daily via oral gavage for 4 consecutive days beginning 1 hr after infection measured on day 11 post infection relative to control). Details: not given.
Assay type: functional
How it was run: as §2
With `CCC1(O)CN(C(=O)c2cnc(Oc3ccc4c(c3C)B(O)OC4)cn2)C1` the survival at 33 mg/kg was 20%.

Each compound was assayed on Plasmodium berghei (assay: Antimalarial activity against Plasmodium berghei infected in Swiss Webster mouse assessed as mouse survival rate at 11 mg/kg administered once daily via oral gavage for 4 consecutive days beginning 1 hr after infection measured on day 5 post infection relative to control). Details: not given.
Assay type: functional
How it was run: as §2
`CCC1(O)CN(C(=O)c2cnc(Oc3ccc4c(c3C)B(O)OC4)cn2)C1` was tested, and the survival at 11 mg/kg was 100%.

What follows are compounds tested on Plasmodium berghei (assay: Antimalarial activity against Plasmodium berghei infected in Swiss Webster mouse assessed as mouse survival rate at 100 mg/kg administered once daily via oral gavage for 4 consecutive days beginning 1 hr after infection measured on day 10 post infection relative to control). Details: not given.
Assay type: functional
How it was run: as §1
Compound `CCC1(O)CN(C(=O)c2cnc(Oc3ccc4c(c3C)B(O)OC4)cn2)C1` has a survival at 100 mg/kg of 100%.

Each compound was assayed on Plasmodium berghei (assay: Antimalarial activity against Plasmodium berghei infected in Swiss Webster mouse assessed as mouse survival rate at 1.2 mg/kg administered once daily via oral gavage for 4 consecutive days beginning 1 hr after infection measured on day 4 post infection relative to control). Details: not given.
Assay type: functional
How it was run: as §1
With `CCC1(O)CN(C(=O)c2cnc(Oc3ccc4c(c3C)B(O)OC4)cn2)C1` the survival at 1.2 mg/kg was 100%.

What follows are compounds tested on Plasmodium berghei (assay: Antimalarial activity against Plasmodium berghei infected in Swiss Webster mouse assessed as mouse survival rate at 3.7 mg/kg administered once daily via oral gavage for 4 consecutive days beginning 1 hr after infection measured on day 7 post infection relative to control). Details: not given.
Assay type: functional
How it was run: as §2
`CCC1(O)CN(C(=O)c2cnc(Oc3ccc4c(c3C)B(O)OC4)cn2)C1` was tested, and the survival at 3.7 mg/kg was 0%.

What follows are compounds tested on Plasmodium berghei (assay: Antimalarial activity against Plasmodium berghei infected in Swiss Webster mouse assessed as mouse survival rate at 0.1 mg/kg administered once daily via oral gavage for 4 consecutive days beginning 1 hr after infection measured on day 5 post infection relative to control). Details: not given.
Assay type: functional
How it was run: as §1
`CCC1(O)CN(C(=O)c2cnc(Oc3ccc4c(c3C)B(O)OC4)cn2)C1` was tested, and the survival at 0.1 mg/kg was 100%.

Each compound was assayed on Plasmodium berghei (assay: Antimalarial activity against Plasmodium berghei infected in Swiss Webster mouse assessed as mouse survival rate at 3.7 mg/kg administered once daily via oral gavage for 4 consecutive days beginning 1 hr after infection measured on day 5 post infection relative to control). Details: not given.
Assay type: functional
How it was run: as §2
For `CCC1(O)CN(C(=O)c2cnc(Oc3ccc4c(c3C)B(O)OC4)cn2)C1`, the survival at 3.7 mg/kg was 100%.

The compounds below were run on Plasmodium berghei (assay: Antimalarial activity against Plasmodium berghei infected in Swiss Webster mouse assessed as mouse survival rate at 33 mg/kg administered once daily via oral gavage for 4 consecutive days beginning 1 hr after infection measured on day 4 post infection relative to control). Details: not given.
Assay type: functional
How it was run: as §2
In the case of `CCC1(O)CN(C(=O)c2cnc(Oc3ccc4c(c3C)B(O)OC4)cn2)C1`, the survival at 33 mg/kg is reported as 100%.
